Reference: ChEMBL document CHEMBL3112405, “A-ring modified betulinic acid derivatives as potent cancer preventive agents” (Bioorg Med Chem Lett, 2014)

Columns and labels:
Raji [1] = experiment: Chemopreventive activity in human Raji cells assessed as inhibition of TPA-induced EBV-early antigen activation by measuring EBV-EA positive cells at 10 molar ratio/20 ng/ml of TPA after 48 hrs by immunofluorescence analysis; assay type: cell-based; design: scale not given: the % may be the effect or the level left; conditions: human gammaherpesvirus 4
Outline: (§1)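 Raji cells (EBV genome-carrying, virus non-producer; cultured in RPMI-1640 with 10% FBS) incubated 48 h at 37 °C with n-butyric acid (4 mM), TPA ([…] = 20 ng) and test compounds in DMSO. EBV-EA positive cells were detected by indirect immunofluorescence with NPC patient serum, counting ≥500 cells, triplicate. Results were expressed relative to the butyric acid+TPA control (100%). Viability was checked by Trypan blue.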

Raji [2] = experiment: Chemopreventive activity in human Raji cells assessed as inhibition of TPA-induced EBV-early antigen activation by measuring EBV-EA positive cells at 1000 molar ratio/20 ng/ml of TPA after 48 hrs by immunofluorescence analysis relative to control; assay type: cell-based; design: scale not given: the % may be the effect or the level left; conditions: human gammaherpesvirus 4
Outline: (§2)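 Raji cells (EBV genome-carrying, Burkitt's lymphoma-derived, virus non-producer), grown in RPMI-1640 with 10% FBS. Cells were incubated 48 h at 37 °C with n-butyric acid (4 mM), TPA ([…] = 20 ng, in DMSO) and test compound in DMSO at 10–1000 mol ratio/TPA. EBV-EA-positive cells were detected by indirect immunofluorescence using NPC patient serum, with at least 500 cells counted. Triplicates were run, expressed relative to the butyrate+TPA control (100%). Viability was checked by Trypan blue.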

Raji [3] = experiment: Chemopreventive activity in human Raji cells assessed as inhibition of TPA-induced EBV-early antigen activation by measuring EBV-EA positive cells at 100 molar ratio/20 ng/ml of TPA after 48 hrs by immunofluorescence analysis; assay type: cell-based; design: scale not given: the % may be the effect or the level left; conditions: human gammaherpesvirus 4; outline: as §2
[4] = Chemopreventive activity in human Raji cells assessed as molar ratio of compound required to inhibit 50% of control of inhibition of TPA-induced EBV-early antigen activation after 48 hrs by immunofluorescence analysis; assay type: cell-based, human gammaherpesvirus 4; outline: as §1
Raji [5] = experiment: Chemopreventive activity in human Raji cells assessed as inhibition of TPA-induced EBV-early antigen activation by measuring EBV-EA positive cells at 500 molar ratio/20 ng/ml of TPA after 48 hrs by immunofluorescence analysis; assay type: cell-based; design: scale not given: the % may be the effect or the level left; conditions: human gammaherpesvirus 4; outline: as §2
Mus musculus [6] = species: Mus musculus; experiment: Inhibition of DMBA-TPA-induced carcinogenesis in mouse skin assessed as reduction of number of papilloma at 85 nmol after 11 weeks relative to control; assay type: functional; design: scale not given: the % may be the effect or the level left
Outline: (§3)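 Two-stage mouse skin model. Initiation used DMBA (390 nmol). Promotion used TPA (1.7 nmol) twice weekly, starting 1 week after initiation. Test compound (85 nmol) was given with TPA. Papilloma incidence (% of mice bearing papillomas) and average papillomas per mouse were monitored over 20 weeks against a TPA-alone control.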

Mus musculus [7] = species: Mus musculus; experiment: Inhibition of DMBA-TPA-induced carcinogenesis in mouse skin assessed as reduction of number of papilloma at 85 nmol after 8 weeks relative to control; assay type: functional; design: scale not given: the % may be the effect or the level left; outline: as §3

| Compound | Activity (Raji [1]) | Activity (Raji [2]) | Activity (Raji [3]) | IC50 [4] | Activity (Raji [5]) | Activity (Mus musculus [6]) | Activity (Mus musculus [7]) |
| --- | --- | --- | --- | --- | --- | --- | --- |
| C=C(C)[C@@H]1CC[C@]2(C)[C@H](CC[C@@H]3[C@H]4[C@H](C(C)C)CC[C@]4(C(=O)NCCCCCCCNC(C)=O)CC[C@]32C)[C@@]1(C)CCC(=O)OC | 100% | 7.1% | 77.2% | 479 molar ratio | 54.4% | – | – |
| C=C(C)[C@@H]1CC[C@]2(C(=O)O)CC[C@]3(C)[C@H](CC[C@@H]4[C@@]5(C)CC[C@H](OC(=O)CC(C)(C)C(=O)O)C(C)(C)[C@@H]5CC[C@]43C)[C@@H]12 [BEVIRIMAT] | – | 6.1% | 74.2% | 396 molar ratio | 36.1% | – | – |
| C=C(C)[C@@H]1CC[C@]2(C)[C@H](CC[C@@H]3[C@H]4[C@H](C(C)C)CC[C@]4(C(=O)O)CC[C@]32C)[C@@]1(C)CCC(=O)OC | 94.2% | 0% | 66.9% | 311 molar ratio | 29.1% | – | – |
| COc1cc(/C=C/C(=O)CC(=O)/C=C/c2ccc(O)c(OC)c2)ccc1O [CURCUMIN] | 100% | 0% | 81.7% | 341 molar ratio | 22.8% | – | – |
| COC(=O)CC[C@]1(C)[C@H]2CC[C@@H]3[C@H]4[C@H](C(C)C)CC[C@]4(C(=O)O)CC[C@@]3(C)[C@]2(C)CC[C@H]1C(C)COC(=O)CC(C)(C)C(=O)O (stereo partly drawn) | 100% | 3.7% | 71.3% | 386 molar ratio | 36.4% | – | – |
| COC(=O)CC[C@]1(C)[C@H]2CC[C@@H]3[C@H]4[C@H](C(C)C)CC[C@]4(C(=O)NCCCCCCCNC(C)=O)CC[C@@]3(C)[C@]2(C)CC[C@H]1C(C)COC(C)=O (stereo partly drawn) | 100% | 7.8% | 79.4% | 490 molar ratio | 56% | – | – |
| CC(=O)NCCCCCCCNC(=O)[C@]12CC[C@@H](C(C)C)[C@@H]1[C@H]1CC[C@@H]3[C@@](C)(CCC(=O)O)[C@H](C(C)COC(=O)CC(C)(C)C(=O)O)CC[C@@]3(C)[C@]1(C)CC2 (stereo partly drawn) | 100% | 11.3% | 81.3% | 501 molar ratio | 57.2% | – | – |
| CC(=O)NCCCCCCCNC(=O)[C@]12CC[C@@H](C(C)C)[C@@H]1[C@H]1CC[C@@H]3[C@@]4(C)CCC(=O)OC(C)(C)[C@@H]4CC[C@@]3(C)[C@]1(C)CC2 | 100% | 15.3% | 83.2% | 523 molar ratio | 61.4% | – | – |
| CC(=O)NCCCCCCCNC(=O)[C@]12CC[C@@H](C(C)C)[C@@H]1[C@H]1CC[C@@H]3[C@@](C)(CCC(=O)O)[C@H](C(C)CO)CC[C@@]3(C)[C@]1(C)CC2 (stereo partly drawn) | 100% | 6.6% | 77.5% | 471 molar ratio | 52.1% | – | – |
| C=C(C)[C@@H]1CC[C@]2(C)[C@H](CC[C@@H]3[C@H]4[C@H](C(C)C)CC[C@]4(C(=O)NCCCCCCCNC(C)=O)CC[C@]32C)[C@@]1(C)CCC(=O)O | 100% | 6.7% | 76.3% | 460 molar ratio | 50.2% | – | – |
| COC(=O)CC[C@]1(C)[C@H]2CC[C@@H]3[C@H]4[C@H](C(C)C)CC[C@]4(C(=O)O)CC[C@@]3(C)[C@]2(C)CC[C@H]1C(C)CO (stereo partly drawn) | 96.3% | 0% | 68.1% | 323 molar ratio | 31.6% | 10% | 0% |
| COC(=O)CC[C@]1(C)[C@H]2CC[C@@H]3[C@H]4[C@H](C(C)C)CC[C@]4(C(=O)O)CC[C@@]3(C)[C@]2(C)CC[C@H]1C(C)COC(C)=O (stereo partly drawn) | 98.2% | 0% | 68.8% | 335 molar ratio | 33.8% | – | – |
| C=C(C)[C@@H]1CC[C@]2(C)[C@H](CC[C@@H]3[C@H]4[C@H](C(C)C)CC[C@]4(C(=O)O)CC[C@]32C)[C@@]1(C)CCC(=O)O | 91.6% | 0% | 65.1% | 295 molar ratio | 26.6% | 10% | 0% |
